Screening results (PubChem)
An excerpt weighted towards active compounds, which were near 1.9% of everything screened.
DAGLB inh – blocks human DAGLB lipase activity | HEK293T DAGLB membrane lysate, EnzChek fluorogenic substrate | inhibition, % at 5.17 µM | 340,000 compounds, 0.059% hits; in the data active means inhibition above about 34%;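 further: 0% = enzyme with vehicle and 100% = wells lacking enzyme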
Tb MetRS inh – blocks T. brucei methionyl-tRNA synthetase activity; AID 624268; 360,000 compounds, 0.4% hits; inhibition, % at 11.9 µM; purified T. brucei MetRS, ATP depletion, Kinase-Glo luminescence;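 active means inhibition above a per-plate cutoff of the control wells' mean inhibition plus 3 SD, cut at about 5.5% in these data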;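 further: 0% = DMSO wells median and 100% = median of wells with control inhibitor compound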
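technique = Kinase-Glo luminescence, ATP depletion format | system = purified MetRS (methionyl-tRNA synthetase) enzyme from Trypanosoma brucei | timing = 15 min preincubation, 2 h reaction, all 25 °C | evaluation = percent inhibition versus plate control medians | dosing = single dose, 11.9 µM final nominal, 0.9% final DMSO | also added = substrates ATP, L-methionine and bulk Escherichia coli tRNA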
PLC-gamma1 inh – blocks human PLC-gamma1 enzyme activity | purified PLC-gamma1, fluorogenic substrate, fluorescence | 370,000 compounds, 0.84% hits | inhibition, % at 12.2 µM | P19174
PLC-beta3 inh – inhibitors of human phospholipase C beta3 | inhibition, % at 12.2 µM | Purified PLC-beta3, fluorogenic substrate, fluorescence | Q01970 | 370,000 compounds, 0.18% hits; in the data active means inhibition above about 11%;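 further: 0% = median of compound wells on plate and 100% = full blocker control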
HGIII-sPLA2 inh – Blocks human group III sPLA2 activity; 370,000 compounds, 0.56% hits; QFRET BODIPY PC-A2 liposome hydrolysis, fluorescence; inhibition, % at 12.2 µM; Q9NZ20;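 active means inhibition above mean plus 3 SD of compounds lying within the high and low control bounds, cut at about 19% in these data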;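 further: 0% = median of test compound wells and 100% = no enzyme DMSO wells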
PLCgamma1 ctr – PLC-gamma1 inhibition, counter-screen for PLC-beta3 hits | shares compounds with PLC-gamma1 inh | purified PLC-gamma1, fluorogenic substrate, fluorescence | inhibition, % at 12.3 µM | 3,300 compounds, 3.1% hits | AID 743258
PLCbeta3 conf – confirmation of human PLC-beta3 inhibitors | shares compounds with PLC-gamma1 inh | AID 743261 | purified PLC-beta3, fluorogenic substrate fluorescence | inhibition, % at 12.3 µM | 3,300 compounds, 1% hits; in the data active means inhibition above about 11%
The depositor's hits bear a star; nt = no result shown; ! = a repeat was not active. Unless noted, no stated cut-off is given here; in the data, active means inhibition above about 9.5%; inactive means the rest.

SMILES | DAGLB inh | Tb MetRS inh | PLC-gamma1 inh | PLC-beta3 inh | HGIII-sPLA2 inh | PLCgamma1 ctr | PLCbeta3 conf
CCn1c(=O)n(CC(=O)N2CCC(C)CC2)c(=O)c2ccccc21 | nt | nt | -0.8 | -2.0 | 1.5 | nt | nt
O=C1COc2ccc(C(=O)COC(=O)CCCOc3ccccc3)cc2N1 | -2.4 | -0.4 | 1.2 | 11.1* | -7.9 | -5.8 | -3.4
c1ccc([C@H]2CNCCN2CCc2cccc3ccccc23)cc1 | -2.3 | -0.1 | 12.4* | 5.4 | -1.0 | -4.7 | -3.4
C=CCNC(=O)CN1CCC(c2nc3cc(C)c(C)cc3[nH]2)CC1 | -0.4 | 1.8 | 12.3* | -5.3 | 16.3 | -9.9 | -3.3
CC(=O)C1=C(C)N(Cc2ccc(F)cc2)C(=S)NC1c1ccc(Br)cc1 (stereo not given) | nt | nt | 3.4 | -1.2 | -0.9 | nt | nt
Cc1ccc(S(=O)(=O)N2CCN(CC(=O)NC3CCCc4ccccc43)CC2)cc1C (stereo not given) | -0.8 | -0.3 | 11.0*! | 5.2 | -27.1 | -3.4 | -0.2
COC(=O)CSc1nc2ccccc2n1CC(=O)N(C(C)C)C(C)C | 1.4 | -0.5 | 9.0 | 13.3* | -1.8 | -6.4 | -0.5
Cc1cccc(NC(=O)N2CCCC2C(=O)Nc2ccccc2)c1 (stereo not given) | -3.6 | 0.1 | 12.7* | 6.9 | 8.9 | -4.2 | -4.0
CCOc1cccc(/C=N\NC(=O)c2cnccn2)c1O | nt | nt | -1.0 | 3.6 | -4.0 | nt | nt
CCOc1ccc(S(=O)(=O)c2c[nH]c3ccc(C)cc3c2=O)cc1 | -1.8 | 3.6 | -1.5 | -3.6 | -11.2 | nt | nt
O=S1(=O)CC(c2ccccc2)=NN=C(c2ccccc2)C1 | -5.8 | -0.1 | 9.5 | 10.8* | 2.9 | -1.4 | -4.3
CCn1c(SCC(=O)NNC(=S)Nc2ccccc2)nnc1-c1ccc(Cl)cc1 | 1.6 | 0.0 | 2.3 | 0.4 | 17.4 | nt | nt
CCOC(=O)CNC(=O)C1(NC(=O)CNC(=O)OCc2ccccc2)CCCC1 | -2.0 | 0.2 | 10.2* | 3.4 | -0.5 | -5.7 | -5.6
O=C1CCc2ccccc2N1 | 0.5 | -1.0 | -0.5 | -8.1 | 6.5 | nt | nt
C=CCN1C(=O)[C@H](CC(=O)NCCCCc2ccccc2)[C@@]2(C(=O)OCC)CCCC=C12 | nt | nt | 3.1 | 1.1 | -10.2 | nt | nt
Cc1cc(OCC(=O)OCC(=O)NCc2ccc3c(c2)OCO3)ccc1Cl | -0.6 | -0.1 | 10.1* | -6.8 | 0.3 | -12.0 | -2.9
O=C1CCC[C@H]2[C@@H](Cc3ccccc3)[C@@H](O)CC[C@]23CCCN13 | nt | nt | 1.2 | 2.8 | 1.8 | nt | nt
Cc1cc(C)nc(SCCn2c(N3CCCCC3)nc3c2c(=O)n(C)c(=O)n3C)n1 | -1.2 | 0.3 | 9.6* | 7.8 | 3.4 | -2.8 | -1.2
COC(=O)C1=C(C)N(Cc2ccccc2C(F)(F)F)C(=NCc2cccc(C(F)(F)F)c2)NC1c1ccc(F)cc1 (stereo not given) | nt | nt | 5.7 | 8.0 | -7.4 | nt | nt
O=C(O)c1ccccc1N=Nc1ccc(O)cc1 | -0.2 | -1.0 | 6.1 | 8.8 | 3.0 | nt | nt
CC(C)Cn1c(SCC(=O)N2CCCc3ccccc32)nc2ccccc2c1=O | nt | nt | 11.0* | -0.9 | 2.6 | 1.0 | 1.2
COC(=O)CCC(=O)N1CCC(CCC(=O)NCc2ccc(F)cc2)CC1 | 0.9 | 0.0 | 12.7* | -2.7 | 1.9 | -3.9 | -4.6
CCOc1cc(C(=O)N2CCC(CC3CC(c4ccc(Cl)cc4)=NO3)(C(=O)NCC3CCCCC3)CC2)cc(OCC)c1OCC (stereo not given) | -12.7 | -0.1 | 3.5 | 11.4* | -5.6 | -0.7 | -1.9
CC1(C(=O)Nc2cccc(NS(C)(=O)=O)c2)Cc2c(-c3ccc(C(N)=O)cc3)ccnc2O1 (stereo not given) | nt | -0.2 | 10.5* | 6.3 | 1.1 | 7.2 | 1.8
COc1ccc(OC)c(S(=O)(=O)N2CCCC(N3CCN(c4ccccc4)CC3)C2)c1 (stereo not given) | -6.2 | -0.2 | 10.8* | 3.0 | 9.7 | -1.1 | 1.4
SMILES | DAGLB inh | Tb MetRS inh | PLC-gamma1 inh | PLC-beta3 inh | HGIII-sPLA2 inh | PLCgamma1 ctr | PLCbeta3 conf
Cc1sc2nc(COC(=O)CNC(=O)c3cc(F)ccc3F)[nH]c(=O)c2c1C | nt | nt | -0.3 | 2.9 | 0.9 | nt | nt
C[C@H](CO)N1C[C@H](C)[C@@H](CN(C)C(=O)Nc2cccc(F)c2)OCc2cn(nn2)CCCC1=O | nt | nt | -5.2 | 2.5 | 5.8 | nt | nt
C=CCOC(=O)N[C@@H](c1cccc(OC)c1)[C@@H](C)/C=C/CC(=O)O | nt | nt | -0.2 | -2.3 | 4.5 | nt | nt
CN1CC(O)([C@H](Cc2ccccc2)NC(=O)OC(C)(C)C)OCC1C(=O)NCc1cccc2ccccc12 (stereo not given in full) | nt | nt | -0.9 | -1.3 | -12.2 | nt | nt
CC(C)=NOc1nc(N(C)C)nc(N2CCOCC2)n1 | nt | -0.1 | 10.9* | 10.9* | 10.3 | -2.3 | -0.2
COc1cccc(CNC(=S)OC2CCC23CCC(c2ccccc2)CC3)c1 (stereo not given) | nt | nt | -1.0 | -3.8 | 1.6 | nt | nt
COC(=O)c1sccc1S(=O)(=O)Nc1ccc(N2CCCCC2)cc1 | 3.6 | -0.5 | 9.6* | -3.3 | 8.7 | -5.0 | -3.3
CNC(=O)NC1CCCc2ccccc21 (stereo not given) | 0.7 | -0.8 | 10.9* | 0.9 | 1.4 | 3.2 | 4.4
Nc1[nH]c(C(=O)c2ccccc2)c(-c2ccc(O)cc2)c1C(=O)NCCc1c[nH]c2ccccc12 | nt | nt | -4.9 | -5.5 | -47.0 | nt | nt
CCOC(=O)c1[nH]c(=S)n(Cc2ccccc2)c1C(=O)OCC | 2.8 | -0.5 | -21.3 | -24.1 | 17.6 | nt | nt
COC(=O)[C@]1(C#N)CC(=O)N(C(C)C)[C@@H]1c1ccccc1 | nt | nt | 1.9 | 2.3 | 3.5 | nt | nt
O=C(CN1CCN(C(=O)c2ccccc2)CC1)Nc1ccc(Br)cn1 | -1.7 | -0.6 | 11.6* | 3.2 | 8.3 | -2.3 | -2.5
O=C(NC1CCCCN(Cc2ccc(Cl)cc2)C1=O)c1ccc(Cl)cc1Cl (stereo not given) | nt | nt | -0.3 | -3.1 | -8.0 | nt | nt
COCC(C)n1c(SCC(=O)NC(=O)NCc2ccccc2)nc2ccccc2c1=O (stereo not given) | 0.3 | -0.1 | 10.2* | 8.0 | -2.3 | -0.6 | -1.7
COCCN1Cc2cc(C(=O)OC)c3c(c2C1=O)c1cc(OC)ccc1n3S(C)(=O)=O | nt | nt | -46.9 | -62.2 | 0.2 | nt | nt
CC(C)(C)OC(=O)N1CCC[C@H]1C(=O)N1CCC[C@H]1C(=O)NCc1ccncc1 | nt | -0.6 | 12.5* | 4.1 | 6.5 | -4.0 | -72.8
COc1cccc(-c2cccc3c4c([nH]c23)[C@@H]2C[C@H]3[C@@H](C(=O)N2CC4)[C@H](C)ON3C)c1 | nt | nt | -32.9 | -42.9 | -13.2 | nt | nt
